Test results as given in ChEMBL document CHEMBL1127386, “Nitrogen-in-the-ring pyranoses and furanoses: structural basis of inhibition of mammalian glycosidases” (J Med Chem, 1994).

Tests used:
Beta-galactosidase [1] = biological target: T1, Beta-galactosidase (Rattus norvegicus, UniProt D3ZUM4); assay: Concentration that causes 50% inhibition of mammalian beta-galactosidase was determined in rat intestine; NI is less than 50 % inhibition at 1000 uM
T1 sequence (D3ZUM4 whole entry): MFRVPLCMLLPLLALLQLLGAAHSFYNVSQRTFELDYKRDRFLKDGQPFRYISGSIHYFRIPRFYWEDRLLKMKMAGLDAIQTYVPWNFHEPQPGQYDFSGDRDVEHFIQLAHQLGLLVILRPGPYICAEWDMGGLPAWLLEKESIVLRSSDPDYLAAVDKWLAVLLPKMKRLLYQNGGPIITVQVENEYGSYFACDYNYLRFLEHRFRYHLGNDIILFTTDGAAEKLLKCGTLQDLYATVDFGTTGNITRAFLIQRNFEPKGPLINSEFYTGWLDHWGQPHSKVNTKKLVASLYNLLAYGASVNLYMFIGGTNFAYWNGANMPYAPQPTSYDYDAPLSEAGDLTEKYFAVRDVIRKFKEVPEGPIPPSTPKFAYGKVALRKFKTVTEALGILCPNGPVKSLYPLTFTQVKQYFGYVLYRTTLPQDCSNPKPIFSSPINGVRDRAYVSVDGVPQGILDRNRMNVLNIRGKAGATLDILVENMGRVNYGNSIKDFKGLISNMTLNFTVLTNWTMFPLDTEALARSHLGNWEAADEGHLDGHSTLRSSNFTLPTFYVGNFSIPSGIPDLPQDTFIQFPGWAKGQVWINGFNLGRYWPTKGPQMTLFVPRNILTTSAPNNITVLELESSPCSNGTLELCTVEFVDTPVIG

[2] = Concentration that causes 50% inhibition of mammalian alpha-glucosidase (endoplasmic reticulum glucosidase II) was determined in rat liver NI is less than 50 % inhibition at 1000 uM; type: tissue-based
Beta-galactosidase [3] = biological target: T1, Beta-galactosidase; assay: Concentration that causes 50% inhibition of mammalian beta-galactosidase was determined in rat epididymis; NI is less than 50 % inhibition at 1000 uM; type: tissue-based
Beta-galactosidase [4] = biological target: T2, Beta-galactosidase (Bos taurus, UniProt Q58D55); assay: Concentration that causes 50% inhibition of mammalian lysosomal beta-galactosidase was determined in bovine liver; NI is less than 50 % inhibition at 1000 uM
T2 sequence (Q58D55 whole entry): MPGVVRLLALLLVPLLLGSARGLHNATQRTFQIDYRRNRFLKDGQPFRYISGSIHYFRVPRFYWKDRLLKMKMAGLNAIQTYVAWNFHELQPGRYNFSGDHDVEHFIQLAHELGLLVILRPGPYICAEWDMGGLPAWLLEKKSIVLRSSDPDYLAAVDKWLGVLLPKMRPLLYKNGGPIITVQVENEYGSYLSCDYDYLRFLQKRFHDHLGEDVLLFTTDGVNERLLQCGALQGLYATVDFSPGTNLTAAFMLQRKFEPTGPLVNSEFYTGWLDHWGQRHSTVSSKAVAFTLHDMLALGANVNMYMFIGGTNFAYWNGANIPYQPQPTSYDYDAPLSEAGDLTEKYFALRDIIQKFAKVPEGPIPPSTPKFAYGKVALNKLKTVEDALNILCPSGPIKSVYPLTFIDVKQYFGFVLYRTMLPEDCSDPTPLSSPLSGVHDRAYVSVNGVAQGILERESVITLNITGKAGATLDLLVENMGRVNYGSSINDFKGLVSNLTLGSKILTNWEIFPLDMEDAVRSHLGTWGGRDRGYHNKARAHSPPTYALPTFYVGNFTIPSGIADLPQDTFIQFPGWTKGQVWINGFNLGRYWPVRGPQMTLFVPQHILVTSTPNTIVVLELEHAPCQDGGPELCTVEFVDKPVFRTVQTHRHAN

Beta-galactosidase [5] = biological target: T1, Beta-galactosidase; assay: Concentration that causes 50% inhibition of mammalian lysosomal beta-galactosidase was determined in rat liver; NI is less than 50 % inhibition at 1000 uM
[6] = Concentration that causes 50% inhibition of mammalian alpha-glucosidase (endoplasmic reticulum glucosidase II) was determined in rat liver; NI is less than 50 % inhibition at 1000 uM
Beta-galactosidase [7] = biological target: T1, Beta-galactosidase; assay: Concentration that causes 50% inhibition of mammalian epididymal beta-galactosidase was determined in rat epididymis; NI is less than 50 % inhibition at 1000 uM; type: tissue-based
[8] = biological target: Lysosomal alpha-glucosidase (Rattus norvegicus, UniProt Q6P7A9); assay: Concentration that causes 50% inhibition of mammalian alpha-glucosidase (lysosomal) was determined in rat liver; NI is less than 50 % inhibition at 1000 uM
Sequence of Lysosomal alpha-glucosidase (Q6P7A9 whole entry): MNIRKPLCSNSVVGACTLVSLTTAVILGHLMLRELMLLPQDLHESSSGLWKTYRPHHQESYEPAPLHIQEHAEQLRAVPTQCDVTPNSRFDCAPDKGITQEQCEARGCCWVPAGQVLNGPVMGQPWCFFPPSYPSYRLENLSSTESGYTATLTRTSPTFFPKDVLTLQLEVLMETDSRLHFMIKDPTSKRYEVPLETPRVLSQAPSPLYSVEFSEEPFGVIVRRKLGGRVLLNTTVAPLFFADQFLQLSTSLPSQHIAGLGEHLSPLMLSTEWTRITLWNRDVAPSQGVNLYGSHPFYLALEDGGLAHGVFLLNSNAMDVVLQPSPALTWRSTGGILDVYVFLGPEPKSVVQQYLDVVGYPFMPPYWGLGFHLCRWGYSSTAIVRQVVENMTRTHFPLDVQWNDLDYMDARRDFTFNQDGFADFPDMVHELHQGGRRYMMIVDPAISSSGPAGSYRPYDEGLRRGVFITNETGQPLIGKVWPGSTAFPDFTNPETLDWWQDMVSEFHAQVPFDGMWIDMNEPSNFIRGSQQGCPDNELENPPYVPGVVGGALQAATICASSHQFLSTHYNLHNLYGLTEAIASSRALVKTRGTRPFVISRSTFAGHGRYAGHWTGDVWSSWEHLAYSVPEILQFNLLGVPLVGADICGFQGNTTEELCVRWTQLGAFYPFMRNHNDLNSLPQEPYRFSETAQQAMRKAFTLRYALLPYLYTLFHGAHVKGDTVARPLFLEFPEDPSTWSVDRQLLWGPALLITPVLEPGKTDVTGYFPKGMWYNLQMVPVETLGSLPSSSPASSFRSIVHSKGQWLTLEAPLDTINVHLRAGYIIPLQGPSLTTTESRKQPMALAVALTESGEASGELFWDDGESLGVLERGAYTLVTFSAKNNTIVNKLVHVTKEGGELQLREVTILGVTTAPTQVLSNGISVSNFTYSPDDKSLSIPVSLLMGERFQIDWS

Alpha-glucosidase [9] = biological target: T3, Alpha-glucosidase (Bos taurus, UniProt Q9MYM4); assay: Inhibition of mammalian alpha-glucosidase (lysosomal) was determined in bovine liver; NI is less than 50 % inhibition at 1000 uM
T3 sequence (Q9MYM4 whole entry): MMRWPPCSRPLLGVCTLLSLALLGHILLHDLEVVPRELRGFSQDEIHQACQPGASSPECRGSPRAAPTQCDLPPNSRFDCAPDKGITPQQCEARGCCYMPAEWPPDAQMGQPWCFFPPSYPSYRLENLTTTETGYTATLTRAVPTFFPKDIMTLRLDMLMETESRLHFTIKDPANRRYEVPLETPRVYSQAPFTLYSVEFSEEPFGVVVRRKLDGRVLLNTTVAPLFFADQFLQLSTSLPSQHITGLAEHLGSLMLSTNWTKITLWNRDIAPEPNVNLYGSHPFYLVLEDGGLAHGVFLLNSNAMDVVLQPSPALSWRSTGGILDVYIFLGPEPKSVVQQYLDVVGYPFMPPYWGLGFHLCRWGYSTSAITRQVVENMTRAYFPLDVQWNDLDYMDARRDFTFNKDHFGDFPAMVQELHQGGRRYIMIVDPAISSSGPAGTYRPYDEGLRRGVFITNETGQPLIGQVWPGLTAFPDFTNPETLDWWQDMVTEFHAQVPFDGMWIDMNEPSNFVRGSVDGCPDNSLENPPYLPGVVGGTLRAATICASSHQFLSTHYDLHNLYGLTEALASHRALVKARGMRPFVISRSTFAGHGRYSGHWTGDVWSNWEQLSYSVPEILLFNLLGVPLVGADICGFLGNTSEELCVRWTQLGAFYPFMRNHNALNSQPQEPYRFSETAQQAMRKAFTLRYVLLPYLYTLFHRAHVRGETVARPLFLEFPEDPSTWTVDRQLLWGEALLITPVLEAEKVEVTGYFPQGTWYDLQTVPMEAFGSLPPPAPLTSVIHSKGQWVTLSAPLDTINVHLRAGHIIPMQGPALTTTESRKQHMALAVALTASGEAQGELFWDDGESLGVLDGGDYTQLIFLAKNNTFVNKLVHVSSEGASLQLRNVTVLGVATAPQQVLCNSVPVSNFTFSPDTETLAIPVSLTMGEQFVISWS

Trehalase [10] = biological target: T4, Trehalase (Rattus norvegicus, UniProt O70282); assay: Concentration that causes 50% inhibition of mammalian trehalase was determined in rat intestine; NI is less than 50 % inhibition at 1000 uM
T4 sequence (O70282 whole entry): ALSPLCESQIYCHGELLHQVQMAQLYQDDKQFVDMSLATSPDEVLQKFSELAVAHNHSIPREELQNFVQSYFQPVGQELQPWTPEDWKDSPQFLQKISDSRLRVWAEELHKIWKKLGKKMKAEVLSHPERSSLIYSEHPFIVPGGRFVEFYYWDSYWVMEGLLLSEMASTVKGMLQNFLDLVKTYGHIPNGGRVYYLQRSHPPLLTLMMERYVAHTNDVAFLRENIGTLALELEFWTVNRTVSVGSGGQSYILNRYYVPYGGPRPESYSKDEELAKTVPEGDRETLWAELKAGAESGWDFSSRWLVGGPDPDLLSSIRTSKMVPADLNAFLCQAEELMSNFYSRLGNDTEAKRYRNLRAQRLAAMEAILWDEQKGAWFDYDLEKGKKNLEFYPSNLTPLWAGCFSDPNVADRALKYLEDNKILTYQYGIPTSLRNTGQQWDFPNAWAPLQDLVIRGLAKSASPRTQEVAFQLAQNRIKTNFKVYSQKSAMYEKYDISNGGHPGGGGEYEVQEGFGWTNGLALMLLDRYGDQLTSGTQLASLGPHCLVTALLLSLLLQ

Beta-galactosidase [11] = biological target: T1, Beta-galactosidase; assay: Concentration that causes 50% inhibition of mammalian epididymal beta-galactosidase was determined in rat epididymis NI is less than 50 % inhibition at 1000 uM; type: tissue-based
Beta-galactosidase [12] = biological target: T1, Beta-galactosidase; assay: Concentration that causes 50% inhibition of mammalian lactase beta-galactosidase was determined in rat intestine; NI is less than 50 % inhibition at 1000 uM
Beta-galactosidase [13] = biological target: T2, Beta-galactosidase; assay: Concentration that causes 50% inhibition of mammalian cytosolic beta-galactosidase was determined in bovine liver; NI is less than 50 % inhibition at 1000 uM
Alpha-glucosidase [14] = biological target: T3, Alpha-glucosidase; assay: Inhibition of mammalian alpha-glucosidase (lysosomal) was determined in bovine liver; type: tissue-based
[15] = Concentration that causes 50% inhibition of mammalian alpha-glucosidase (endoplasmic reticulum glucosidase II) was determined in rat liver; type: tissue-based
[16] = biological target: Lactase/phlorizin hydrolase (Rattus norvegicus, UniProt Q02401); assay: Tested for competitive inhibition of rat intestinal lactase
Sequence of Lactase/phlorizin hydrolase (Q02401 868-1928 limits assumed): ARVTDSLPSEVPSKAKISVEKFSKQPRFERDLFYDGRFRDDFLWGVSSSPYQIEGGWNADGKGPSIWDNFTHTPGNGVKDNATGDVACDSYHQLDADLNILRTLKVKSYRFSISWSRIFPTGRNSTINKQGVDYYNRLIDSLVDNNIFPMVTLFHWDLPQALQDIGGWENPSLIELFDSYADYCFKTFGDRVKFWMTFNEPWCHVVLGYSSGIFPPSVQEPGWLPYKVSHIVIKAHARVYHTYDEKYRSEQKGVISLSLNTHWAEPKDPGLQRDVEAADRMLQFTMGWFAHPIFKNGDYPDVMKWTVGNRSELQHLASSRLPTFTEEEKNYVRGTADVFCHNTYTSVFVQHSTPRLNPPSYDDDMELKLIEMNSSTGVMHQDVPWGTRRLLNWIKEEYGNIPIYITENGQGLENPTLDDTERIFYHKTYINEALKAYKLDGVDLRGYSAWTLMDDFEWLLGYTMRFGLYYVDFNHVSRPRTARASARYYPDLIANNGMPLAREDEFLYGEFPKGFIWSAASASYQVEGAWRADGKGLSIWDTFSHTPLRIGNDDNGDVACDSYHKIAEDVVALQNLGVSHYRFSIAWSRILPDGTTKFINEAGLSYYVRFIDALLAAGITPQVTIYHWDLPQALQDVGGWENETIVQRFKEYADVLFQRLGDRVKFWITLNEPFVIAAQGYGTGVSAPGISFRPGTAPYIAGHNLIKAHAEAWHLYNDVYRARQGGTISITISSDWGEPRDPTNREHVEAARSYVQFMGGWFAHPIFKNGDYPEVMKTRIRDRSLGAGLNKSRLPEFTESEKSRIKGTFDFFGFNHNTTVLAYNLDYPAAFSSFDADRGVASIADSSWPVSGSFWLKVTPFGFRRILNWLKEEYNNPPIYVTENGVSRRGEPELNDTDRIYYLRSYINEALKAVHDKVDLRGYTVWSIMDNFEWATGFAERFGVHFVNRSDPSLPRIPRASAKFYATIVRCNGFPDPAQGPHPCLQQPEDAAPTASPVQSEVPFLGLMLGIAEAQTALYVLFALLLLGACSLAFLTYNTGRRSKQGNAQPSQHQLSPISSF
How it was run: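 Brush border membranes from rat small intestine, assayed at pH 5.8 with lactose as substrate. Released D-glucose was measured colorimetrically by the D-glucose oxidase–peroxidase method. Ki and inhibition mode were determined.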

Trehalase [17] = biological target: T4, Trehalase; assay: Concentration that causes 50% inhibition of mammalian trehalase was determined in rat intestine; NI is less than 50 % inhibition at 1000 micro M
Trehalase [18] = biological target: T4, Trehalase; assay: Concentration that causes 50% inhibition of mammalian trehalase was determined in rat intestine
Beta-galactosidase [19] = biological target: T1, Beta-galactosidase; assay: Concentration that causes 50% inhibition of mammalian lysosomal beta-galactosidase was determined in rat liverNI is less than 50 % inhibition at 1000 uM
Beta-galactosidase [20] = biological target: T2, Beta-galactosidase; assay: Concentration that causes 50% inhibition of mammalian lysosomal beta-galactosidase was determined in bovine liver NI is less than 50 % inhibition at 1000 uM; type: tissue-based
Beta-galactosidase [21] = biological target: T2, Beta-galactosidase; assay: Concentration that causes 50% inhibition of mammalian cytosolic beta-galactosidase was determined in bovine liver NI is less than 50 % inhibition at 1000 uM; type: tissue-based

IC50 (Beta-galactosidase [4]) | IC50 (Beta-galactosidase [5]) | IC50 [6] | IC50 (Beta-galactosidase [7]) | IC50 [8] | IC50 (Trehalase [10]) | SMILES | other results
 |  |  |  |  |  | OC[C@H]1NC[C@H](O)[C@@H](O)[C@@H]1O (stereo in doubt; 2) [DUVOGLUSTAT] | IC50 (Beta-galactosidase [1]): No inhibition; IC50 [2]: No inhibition; IC50 (Beta-galactosidase [3]): No inhibition
No inhibition | No inhibition | No inhibition | No inhibition |  |  | OC[C@H]1N[C@H](CO)[C@@H](O)[C@@H]1O | 
No inhibition | No inhibition | No inhibition | No inhibition | No inhibition | No inhibition | OC[C@H]1NC[C@H](O)[C@@H](O)[C@@H]1O [DUVOGLUSTAT] | IC50 (Alpha-glucosidase [9]): No inhibition
No inhibition | No inhibition | No inhibition |  | No inhibition | No inhibition | OC[C@H]1NCC[C@@H](O)[C@H]1O | IC50 (Beta-galactosidase [11]): No inhibition; IC50 (Beta-galactosidase [12]): No inhibition; IC50 (Beta-galactosidase [13]): No inhibition
 |  |  |  |  |  | OC[C@H]1NC[C@H](O)[C@@H](O)[C@@H]1O (stereo in doubt; 4) [DUVOGLUSTAT] | IC50 (Beta-galactosidase [13]): No inhibition
No inhibition | No inhibition |  | No inhibition | No inhibition | No inhibition | OC[C@H]1NCC[C@@H](O)[C@@H]1O [FAGOMINE] | IC50 (Alpha-glucosidase [14]): 520 µM; IC50 [15]: 840 µM
No inhibition | No inhibition |  | No inhibition | No inhibition |  | OC[C@H]1NCC[C@H](O)[C@@H]1O | IC50 (Alpha-glucosidase [9]): No inhibition; IC50 [2]: No inhibition; Ki [16]: 1.9 µM; IC50 (Trehalase [17]): No inhibition
 |  |  |  |  |  | OC[C@H]1NC[C@H](O)[C@@H](O)[C@@H]1O (stereo in doubt; 1) [DUVOGLUSTAT] | IC50 (Trehalase [18]): 42 µM; IC50 (Beta-galactosidase [19]): No inhibition; IC50 (Beta-galactosidase [20]): No inhibition; IC50 (Beta-galactosidase [11]): No inhibition; IC50 (Beta-galactosidase [21]): No inhibition
